Results as given in ChEMBL document CHEMBL1136312, “Nortropinyl-arylsulfonylureas as novel, reversible inhibitors of human steroid sulfatase” (Bioorg Med Chem Lett, 2003).

How the values were obtained:
Steryl-sulfatase [1] = molecular target: T1, Steryl-sulfatase (Homo sapiens, UniProt P08842); test: Inhibitory activity against Steroid sulfatase expressed in CHO cells; type: cell-based
T1 sequence (P08842 whole entry): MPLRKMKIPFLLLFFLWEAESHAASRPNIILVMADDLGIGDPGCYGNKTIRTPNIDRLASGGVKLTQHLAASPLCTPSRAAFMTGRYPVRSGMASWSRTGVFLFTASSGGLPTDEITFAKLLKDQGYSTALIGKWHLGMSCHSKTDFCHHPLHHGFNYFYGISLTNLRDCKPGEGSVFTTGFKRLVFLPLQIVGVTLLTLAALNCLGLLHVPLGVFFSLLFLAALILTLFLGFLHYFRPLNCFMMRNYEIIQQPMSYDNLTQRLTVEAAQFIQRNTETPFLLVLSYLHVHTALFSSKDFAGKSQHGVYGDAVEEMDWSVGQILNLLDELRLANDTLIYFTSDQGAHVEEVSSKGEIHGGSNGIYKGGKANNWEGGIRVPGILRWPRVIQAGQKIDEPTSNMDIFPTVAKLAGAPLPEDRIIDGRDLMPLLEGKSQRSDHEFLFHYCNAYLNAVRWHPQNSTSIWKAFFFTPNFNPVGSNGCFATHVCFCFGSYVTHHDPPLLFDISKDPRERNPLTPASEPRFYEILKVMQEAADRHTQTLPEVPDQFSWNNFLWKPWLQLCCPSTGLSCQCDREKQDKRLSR
Outline: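 Intact CHO cells over-expressing recombinant human STS are given 4-MUS as substrate, using the assay variant for reversible inhibitors. STS activity is measured in the presence of inhibitor, and the IC50 is derived.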

Steryl-sulfatase [2] = molecular target: T1, Steryl-sulfatase; test: Inhibitory activity against purified human Steroid sulfatase
Outline: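 Homogeneous human STS, purified from recombinant CHO cells, cleaves 4-methylumbelliferyl sulfate (4-MUS). The reaction is followed in a discontinuous fluorimetric assay with and without inhibitor, using a 1 h incubation in the standard format. The IC50 is taken from the inhibition data.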

Steryl-sulfatase [3] = molecular target: T1, Steryl-sulfatase; test: Inhibitory constant against purified human Steroid sulfatase
Outline: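 Kinetic study with purified recombinant human STS and 4-MUS substrate in the discontinuous fluorimetric assay. Substrate turnover rates are measured at various inhibitor concentrations and replotted as Hanes diagrams. Kapp/Vapp ratios are plotted against inhibitor concentration, and Ki is read from the abscissa intercept. Pre-incubation and dextran-activated charcoal treatment were used to test reversibility.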

MCF7 = test: Growth stimulation of estrogen receptor positive MCF-7 human breast cancer cells with compound up to 10 uM; not estrogenic; type: functional, cell-based

Row | Compound | IC50 (Steryl-sulfatase [1]) | IC50 (Steryl-sulfatase [2]) | Ki (Steryl-sulfatase [3]) | Activity (MCF7)
1 | O=C(Cc1ccccc1)O[C@H]1C[C@H]2CC[C@@H](C1)N2C(=O)NS(=O)(=O)c1ccc(F)cc1 | 39.2 µM | 50 µM | – | –
2 | Cc1ccc(S(=O)(=O)NC(=O)N2[C@@H]3CC[C@H]2C[C@@H](OC(=O)Cc2ccccc2)C3)cc1 | 37.1 µM | 16.6 µM | – | –
3 | C[C@]12CC[C@@H]3c4ccc(OS(N)(=O)=O)cc4CC[C@H]3[C@@H]1CCC2=O [EMATE] | 0.03 µM | – | 0.67 µM | –
4 | O=C(Cc1ccccc1)O[C@H]1C[C@H]2CC[C@@H](C1)N2C(=O)CS(=O)(=O)c1ccc(Cl)cc1 | 4.32 µM | 6.2 µM | – | –
5 | O=C(Cc1ccccc1)OC1CCN(C(=O)NS(=O)(=O)c2ccc(Cl)cc2)CC1 | > 30 µM | > 100 µM | – | –
6 | O=C(Cc1ccccc1)O[C@H]1C[C@H]2CC[C@@H](C1)N2C(=O)NS(=O)(=O)c1ccc(C(F)(F)F)cc1 | 7.47 µM | – | 0.53 µM | –
7 | O=C(NN1[C@@H]2CC[C@H]1C[C@@H](OC(=O)Cc1ccccc1)C2)NS(=O)(=O)c1ccc(Cl)cc1 | 3.84 µM | – | 0.89 µM | not estrogenic
8 | O=C(Cc1ccccc1)O[C@H]1C[C@H]2CC[C@@H](C1)N2C(=O)NC(=O)c1ccc(Cl)cc1 | 10.4 µM | – | 5.8 µM | –
9 | O=C(Cc1ccccc1)O[C@H]1C[C@H]2CC[C@@H](C1)N2C(=O)NS(=O)(=O)c1ccccc1 | > 30 µM | > 100 µM | – | –
10 | O=C(Cc1ccccc1)O[C@H]1C[C@H]2CC[C@@H](C1)N2C(=O)NS(=O)(=O)c1ccc(Br)cc1 | 6.15 µM | – | 1.85 µM | –
11 | N#CC1(OC(=O)Cc2ccccc2)CCN(C(=O)NS(=O)(=O)c2ccc(Cl)cc2)CC1 | 24.5 µM | 13 µM | – | –
12 | O=C(Cc1ccccc1)O[C@H]1C[C@H]2CC[C@@H](C1)N2C(=O)NS(=O)(=O)c1ccc(Cl)cc1 | 6.72 µM | – | 2.4 µM | –
13 | O=C(Cc1ccccc1)O[C@H]1C[C@H]2CC[C@@H](C1)N2C(=O)NS(=O)(=O)c1cc(C(F)(F)F)cc(C(F)(F)F)c1 | 1.89 µM | 0.084 µM | 0.076 µM | –
